Active and inactive are the calls of the source. The rule behind the calls is not given here.
What was measured:
[1] = (§1) Inhibition of HIV1 Envelope glycoprotein-mediated cell-cell fusion expressed in human HL2/3 cells coincubated with human TZM-b1 cells after 6 to 8 hrs by luciferase assay; format: cell-based; settings: Human immunodeficiency virus 1, TZM-b1
TZM-b1 = assay: as §1; format: cell-based; settings: Human immunodeficiency virus 1
[2] = test system: Human immunodeficiency virus 1; assay: Antiviral activity against Human immunodeficiency virus 1 assessed as inhibition of viral replication; format: functional, organism-based
Method in brief: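 NL4-3 mutant panel (D36G T20-sensitive; five T20-resistant NHR variants) infecting MT-2 cells with peptides at graded concentrations. p24 measured by ELISA on day 4. Run in triplicate as mean ± SD; IC50 and fold change vs D36G.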

Row | IC50 [1] [µM] | SMILES | inhibition (TZM-b1) | further results
1 | > 100 | Cc1ccc(C)n1-c1ccc(C(=O)O)c(OCC(=O)O)c1 |  | 
2 |  | Cc1cc(C(=O)O)c(C)n1-c1ccc(O)c(C(=O)O)c1 | inactive | 
3 |  | Cc1cc(C(=O)O)c(C)n1-c1ccc(C(=O)O)c(O)c1 | inactive | 
4 | > 100 | Cc1ccc(C)n1-c1ccc(OCC(=O)O)c(C(=O)O)c1 |  | 
5 |  | Cc1ccc(C)n1-c1ccc(O)c(C(=O)O)c1 |  | EC50 [2]: 0.69 µM

From ChEMBL document CHEMBL2321797 (J Med Chem, 2013)
